In publication PMC11393732 (RSC Medicinal Chemistry, 2024):

Assays:
[1] = test system: 293T cells expressing a TCF-responsive luciferase reporter (293T-TCF-Luc); assay: Wnt luciferase reporter assay; type: cell-based; conditions: Homo sapiens, HEK-293T, 16 h, read-out: IC50 (293T-TCF-Luc)
Procedure, shortened: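 293T cells stably transduced with a lentiviral TCF/LEF–luciferase reporter and selected in puromycin ([…], 4 days). Seeded at 100 000 cells/well and dosed with test compound on attachment. Wnt signalling stimulated with 20 mM LiCl 4 h later. Lysates taken at 16 h; Bright-Glo luminescence normalised to total protein.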

[2] = target: T1, KDM3A (Homo sapiens, UniProt Q9Y4C1); assay: Western blot KDM3A degradation in SW480 cells; type: cell-based
T1 sequence (Q9Y4C1 1-1321): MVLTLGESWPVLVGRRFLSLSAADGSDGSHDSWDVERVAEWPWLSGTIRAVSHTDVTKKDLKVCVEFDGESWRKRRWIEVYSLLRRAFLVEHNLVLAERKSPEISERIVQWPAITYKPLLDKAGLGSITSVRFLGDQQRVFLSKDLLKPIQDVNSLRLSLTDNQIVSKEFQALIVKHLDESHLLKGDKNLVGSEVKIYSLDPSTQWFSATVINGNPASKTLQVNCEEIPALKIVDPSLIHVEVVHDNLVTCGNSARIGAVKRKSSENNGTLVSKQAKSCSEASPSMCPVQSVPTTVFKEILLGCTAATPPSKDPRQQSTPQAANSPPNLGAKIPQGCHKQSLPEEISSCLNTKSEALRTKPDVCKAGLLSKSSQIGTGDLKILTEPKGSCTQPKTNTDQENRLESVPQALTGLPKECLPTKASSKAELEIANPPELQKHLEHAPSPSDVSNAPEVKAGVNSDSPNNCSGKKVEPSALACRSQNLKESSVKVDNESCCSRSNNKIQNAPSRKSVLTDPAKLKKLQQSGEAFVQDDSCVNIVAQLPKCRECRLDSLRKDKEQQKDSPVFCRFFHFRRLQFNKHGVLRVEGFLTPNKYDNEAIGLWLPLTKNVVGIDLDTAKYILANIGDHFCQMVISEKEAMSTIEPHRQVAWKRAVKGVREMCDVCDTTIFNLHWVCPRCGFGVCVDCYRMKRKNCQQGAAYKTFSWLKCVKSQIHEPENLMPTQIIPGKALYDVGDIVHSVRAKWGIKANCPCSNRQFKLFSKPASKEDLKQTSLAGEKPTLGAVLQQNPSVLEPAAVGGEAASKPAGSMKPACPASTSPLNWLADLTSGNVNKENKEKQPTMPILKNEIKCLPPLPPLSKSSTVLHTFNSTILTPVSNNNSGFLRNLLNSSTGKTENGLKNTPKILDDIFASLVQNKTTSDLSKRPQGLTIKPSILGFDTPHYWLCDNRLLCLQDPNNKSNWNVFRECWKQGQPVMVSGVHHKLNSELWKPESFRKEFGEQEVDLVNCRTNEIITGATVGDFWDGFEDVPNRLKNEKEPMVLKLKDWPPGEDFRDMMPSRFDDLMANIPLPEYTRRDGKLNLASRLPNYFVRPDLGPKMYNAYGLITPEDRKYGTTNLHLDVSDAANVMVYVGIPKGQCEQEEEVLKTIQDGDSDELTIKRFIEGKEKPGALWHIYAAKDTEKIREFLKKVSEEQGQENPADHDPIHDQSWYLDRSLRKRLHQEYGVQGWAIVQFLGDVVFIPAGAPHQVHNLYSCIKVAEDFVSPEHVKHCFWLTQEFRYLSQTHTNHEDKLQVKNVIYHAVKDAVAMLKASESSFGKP
Procedure, shortened: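 SW480 cells exposed to test compound for 16 h, then total lysates protein-normalised and run on SDS-PAGE. Semi-dry transfer to PVDF, 1 h block in 5% milk. Primary antibody overnight at 4 °C in 1% milk, secondary 1 h at RT, TBST washes, α-tubulin as loading control. Rescue arms co-treated with MLN4924 (1 μM) or pomalidomide (100 μM). Test compound at 0.1 μM for the KDM3A blot and 1 μM for the KDM3B blot.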

[3] = test system: KDM4 family proteins (KDM4A, KDM4B and KDM4C); assay: Western blot KDM4 family proteins in SW480 cells; type: cell-based, human
Procedure, shortened: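 Lysates from compound-treated SW480 cells normalised for total protein and resolved by SDS-PAGE. Semi-dry transfer to PVDF, 1 h block in 5% milk. Overnight incubation at 4 °C with anti-KDM4A, -KDM4B or -KDM4C antibody in 1% milk, secondary 1 h at RT, TBST washes, α-tubulin as loading control.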

[4] = target: GSPT1 (Homo sapiens, UniProt P15170); assay: Western blot neo-substrate GSPT1 degradation in SW480 cells; type: cell-based; conditions: 16 hours
[5] = test system: SW480 cells; assay: Clonogenic assay SW480; type: cell-based, human; conditions: SW480, 2 weeks
Procedure, shortened: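 Cells kept in DMEM with 10% FBS and 1% pen–strep, seeded at 500 cells/well and dosed with test compound once attached. Medium refreshed every 3 days for 2 weeks. Colonies stained with 0.5% crystal violet and photographed. ED50 obtained by image analysis.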

[6] = test system: ALDH^high-HCP-1 CSCs; assay: Tumor sphere formation assay HCP-1; type: cell-based, human; conditions: 2 weeks
Procedure, shortened: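 Trypsinised cells passed through a 40 μm strainer and stained with ALDEFLUOR. ALDHHigh cells sorted by FACS, with DEAB-treated cells as gating control. Plated at 1000 cells/well on ultra-low attachment in serum-free MEBM containing 2% B27, 20 ng mL−1 EGF, 10 ng mL−1 FGF, 1 ng mL−1 hydrocortisone, 5 μg mL−1 insulin and 100 μM β-mercaptoethanol. Dosed 1 h after plating; medium renewed at 1 week. Spheres >40 μm counted at 2 weeks for ED50.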

[7] = target: KDM3B (Homo sapiens, UniProt Q7LBC6); assay: IHC of HCP-1 xenograft tumors, KDM3B; type: in vivo, mice; conditions: HCP-1 xenograft tumor tissues
[8] = test system: CCND1; assay: IHC of HCP-1 xenograft tumors, CCND1; type: in vivo, mice; conditions: HCP-1 xenograft tumor tissues
Procedure, shortened: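 Tumours came from ALDHHigh HCP-1 xenografts in NSG mice given test compound IP (3, 10 or 35 mg kg−1) for 16 days. Paraffin sections were deparaffinised and rehydrated, then antigen-unmasked. Peroxidase blocked; sections blocked 1 h in 10% goat serum. Primary antibody overnight at 4 °C, biotinylated secondary 30 min at RT, avidin–biotin peroxidase detection, hematoxylin counterstain.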

[9] = Hepatic metabolism S9 fraction incubation, rat
[10] = 0.1 μM, plus glutathione, UDPGA, PAPS, 37 °C

Sequence of GSPT1 (Q16531 whole entry): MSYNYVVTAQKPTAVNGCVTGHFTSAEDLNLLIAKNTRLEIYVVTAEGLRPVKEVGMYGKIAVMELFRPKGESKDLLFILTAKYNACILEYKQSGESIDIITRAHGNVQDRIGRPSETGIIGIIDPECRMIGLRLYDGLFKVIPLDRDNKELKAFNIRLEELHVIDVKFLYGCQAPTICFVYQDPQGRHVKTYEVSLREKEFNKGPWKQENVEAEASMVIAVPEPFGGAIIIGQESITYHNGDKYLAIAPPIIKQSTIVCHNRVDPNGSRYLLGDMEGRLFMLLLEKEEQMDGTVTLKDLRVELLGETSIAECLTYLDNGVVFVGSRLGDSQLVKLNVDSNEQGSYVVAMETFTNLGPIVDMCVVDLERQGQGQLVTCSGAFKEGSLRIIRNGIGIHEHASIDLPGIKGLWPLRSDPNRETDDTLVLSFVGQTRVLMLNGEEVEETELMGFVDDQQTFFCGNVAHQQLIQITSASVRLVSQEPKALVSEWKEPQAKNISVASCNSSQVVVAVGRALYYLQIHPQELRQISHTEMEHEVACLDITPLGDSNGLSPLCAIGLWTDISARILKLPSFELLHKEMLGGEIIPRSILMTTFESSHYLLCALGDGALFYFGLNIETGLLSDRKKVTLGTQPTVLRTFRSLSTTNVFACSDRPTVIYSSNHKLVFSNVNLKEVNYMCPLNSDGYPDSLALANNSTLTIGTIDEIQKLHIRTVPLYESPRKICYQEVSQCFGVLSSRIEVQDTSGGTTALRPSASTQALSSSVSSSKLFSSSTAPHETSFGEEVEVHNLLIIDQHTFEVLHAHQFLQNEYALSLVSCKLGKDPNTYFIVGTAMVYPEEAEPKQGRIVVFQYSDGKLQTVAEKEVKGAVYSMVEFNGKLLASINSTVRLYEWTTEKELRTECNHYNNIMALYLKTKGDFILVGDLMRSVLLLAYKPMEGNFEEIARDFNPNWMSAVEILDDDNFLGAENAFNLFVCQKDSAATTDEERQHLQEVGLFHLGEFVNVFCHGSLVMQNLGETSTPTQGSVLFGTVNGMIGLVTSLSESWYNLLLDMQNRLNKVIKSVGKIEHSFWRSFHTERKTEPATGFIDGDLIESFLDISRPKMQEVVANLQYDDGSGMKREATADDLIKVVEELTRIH
Sequence of GSPT1 (Q96SW2 whole entry, further chain): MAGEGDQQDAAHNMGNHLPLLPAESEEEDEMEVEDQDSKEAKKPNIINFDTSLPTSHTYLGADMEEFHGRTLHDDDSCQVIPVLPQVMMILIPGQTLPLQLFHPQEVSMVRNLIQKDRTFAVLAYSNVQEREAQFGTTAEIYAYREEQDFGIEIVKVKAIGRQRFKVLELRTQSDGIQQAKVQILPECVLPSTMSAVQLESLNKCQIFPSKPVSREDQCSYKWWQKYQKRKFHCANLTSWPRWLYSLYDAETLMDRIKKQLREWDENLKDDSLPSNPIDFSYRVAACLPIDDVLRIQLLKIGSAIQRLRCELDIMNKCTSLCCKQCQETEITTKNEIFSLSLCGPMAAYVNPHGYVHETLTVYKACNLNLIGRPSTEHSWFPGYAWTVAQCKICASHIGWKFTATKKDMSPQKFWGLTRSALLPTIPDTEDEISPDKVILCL
Sequence of GSPT1 (P15170 whole entry): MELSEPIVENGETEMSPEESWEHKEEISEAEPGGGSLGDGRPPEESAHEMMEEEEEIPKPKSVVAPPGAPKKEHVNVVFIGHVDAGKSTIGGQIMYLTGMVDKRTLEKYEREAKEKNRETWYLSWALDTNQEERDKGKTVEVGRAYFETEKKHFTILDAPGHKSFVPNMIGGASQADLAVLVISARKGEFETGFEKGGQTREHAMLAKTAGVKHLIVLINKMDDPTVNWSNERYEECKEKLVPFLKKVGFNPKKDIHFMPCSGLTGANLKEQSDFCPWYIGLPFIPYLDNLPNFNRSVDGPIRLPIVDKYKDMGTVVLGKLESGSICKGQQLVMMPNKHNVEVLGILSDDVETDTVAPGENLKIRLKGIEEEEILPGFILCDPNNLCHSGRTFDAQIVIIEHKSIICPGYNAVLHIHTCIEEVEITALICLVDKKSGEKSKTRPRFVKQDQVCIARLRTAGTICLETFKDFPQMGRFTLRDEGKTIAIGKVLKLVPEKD
Sequence of KDM3B (Q7LBC6 whole entry): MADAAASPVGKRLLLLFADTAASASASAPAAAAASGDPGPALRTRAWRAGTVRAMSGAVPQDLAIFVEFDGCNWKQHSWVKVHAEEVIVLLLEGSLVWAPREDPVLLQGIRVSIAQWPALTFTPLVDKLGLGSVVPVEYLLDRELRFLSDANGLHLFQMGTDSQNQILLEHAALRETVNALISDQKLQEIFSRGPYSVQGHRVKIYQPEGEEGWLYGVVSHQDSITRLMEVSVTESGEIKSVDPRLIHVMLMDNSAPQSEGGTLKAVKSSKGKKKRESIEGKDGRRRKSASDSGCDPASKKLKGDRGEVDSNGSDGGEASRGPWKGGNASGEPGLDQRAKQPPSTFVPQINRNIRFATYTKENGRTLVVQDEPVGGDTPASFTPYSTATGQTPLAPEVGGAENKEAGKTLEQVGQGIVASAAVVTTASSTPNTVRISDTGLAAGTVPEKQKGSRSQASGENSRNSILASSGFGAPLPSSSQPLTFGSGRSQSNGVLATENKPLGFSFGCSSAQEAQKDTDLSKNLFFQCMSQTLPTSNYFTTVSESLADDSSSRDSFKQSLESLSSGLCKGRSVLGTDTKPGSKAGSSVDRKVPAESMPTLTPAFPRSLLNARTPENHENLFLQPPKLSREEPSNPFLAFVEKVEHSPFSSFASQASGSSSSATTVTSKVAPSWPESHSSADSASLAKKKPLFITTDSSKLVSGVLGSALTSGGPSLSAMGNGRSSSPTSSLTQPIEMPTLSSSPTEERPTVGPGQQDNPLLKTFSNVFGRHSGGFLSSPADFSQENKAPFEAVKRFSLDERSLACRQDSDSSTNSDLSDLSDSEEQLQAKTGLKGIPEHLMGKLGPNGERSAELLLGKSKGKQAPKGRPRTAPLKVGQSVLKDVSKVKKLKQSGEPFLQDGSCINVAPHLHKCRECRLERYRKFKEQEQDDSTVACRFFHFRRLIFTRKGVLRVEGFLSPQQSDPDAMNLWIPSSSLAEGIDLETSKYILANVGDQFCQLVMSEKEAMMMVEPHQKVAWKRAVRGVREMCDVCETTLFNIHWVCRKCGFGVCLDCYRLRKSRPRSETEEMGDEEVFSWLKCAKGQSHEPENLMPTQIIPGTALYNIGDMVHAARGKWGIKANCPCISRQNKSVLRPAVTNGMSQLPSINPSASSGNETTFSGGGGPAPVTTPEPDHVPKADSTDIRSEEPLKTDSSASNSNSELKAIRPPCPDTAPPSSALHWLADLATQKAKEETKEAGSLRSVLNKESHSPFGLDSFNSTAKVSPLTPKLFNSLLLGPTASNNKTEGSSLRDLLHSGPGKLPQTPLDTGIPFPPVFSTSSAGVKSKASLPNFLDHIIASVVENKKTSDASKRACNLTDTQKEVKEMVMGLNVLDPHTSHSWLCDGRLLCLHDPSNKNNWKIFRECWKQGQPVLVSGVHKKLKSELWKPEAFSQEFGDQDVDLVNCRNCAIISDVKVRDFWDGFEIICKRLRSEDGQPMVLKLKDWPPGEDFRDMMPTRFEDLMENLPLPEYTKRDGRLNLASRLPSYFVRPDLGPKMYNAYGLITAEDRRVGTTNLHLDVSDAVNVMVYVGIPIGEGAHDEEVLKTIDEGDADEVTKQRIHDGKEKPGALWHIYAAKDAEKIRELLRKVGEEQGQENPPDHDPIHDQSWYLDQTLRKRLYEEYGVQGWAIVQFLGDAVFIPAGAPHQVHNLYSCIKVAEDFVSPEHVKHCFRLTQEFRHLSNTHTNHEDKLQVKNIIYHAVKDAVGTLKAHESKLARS

For `O=C1CCC(N2C(=O)c3cccc(NCCOCCOCCOCCOCCNC(=O)c4ccc(O)c5ncccc45)c3C2=O)C(=O)N1` (stereo not shown) [Compound 4, N-(14-((2-(2,6-Dioxopiperidin-3-yl)-1,3-dioxoisoindolin-4-yl)amino)-3,6,9,12-tetraoxatetradecyl)-8-hydroxyquinoline-5-carboxamide], which IC50 [1] is on record?
Its IC50 is 8900 nM.

What about the Dmax ([2]; SW480, read-out: Dmax KDM3A) of the same compound?
The Dmax was 65.3%.

And the “KDM3A degradation with MLN4924 co-treatment” value ([2]; SW480, MLN4924 1 μM, compound 4 0.1 μM)?
Its value is “could be restored by MLN4924”.

What about the “KDM3A degradation with pomalidomide or IOX1 co-treatment” value ([2]; SW480, pomalidomide 100 μM, compound 4 0.1 μM) of the same compound?
Its value is “could also be suppressed by either pomalidomide or IOX1”.

And the “KDM3A degradation (western blot)” value ([2]; SW480 cells, 16 hours)?
Its value is “degrades both KDM3A and KDM3B at nanomolar concentrations”.

What about the DC50 ([2]; read-out: DC50 KDM3A, SW480 cells, 16 hours) of the same compound?
Its DC50 is 13.7 nM.

What about the “effect on KDM4 family proteins” value [3] of the same compound?
The value was “not dramatically affected”.

What about the GSPT1 degradation [4] of the same compound?
Its GSPT1 degradation is “did not induce”.

And the colony formation [5]?
Its colony formation is “potently inhibited the colony formation”.

And the “ED50 HCP-1 (tumor sphere formation)” value [6]?
The value was 280 nM.

And the “KDM3B degradation in vivo (IHC)” value [7]?
Its value is “confirmed the PROTAC-induced KDM3A and KDM3B degradation in vivo”.

What about the “CCND1 expression (IHC)” value [8] of the same compound?
The value was “downregulated”.

And the “CLint Rat (liver, S9)” value [9, 10]?
The value was 34.5 µL/min/mg.

And the “t 1/2 Rat (liver, S9)” value [9, 10]?
Its value is 20.1 min.

What about the “clearance classification, rat” value ([9]; CLint classification bands) of the same compound?
Its value is “moderate clearance”.

And the half-life at 0.1 μM ([9]; rat, s9, t 1/2 Rat (liver, S9), 0.1 μM, plus glutathione, UDPGA, PAPS, 37 °C)?
The half-life at 0.1 μM was 20 min.
